# High-throughput results from PubChem.
# Rev-RRE block = HIV-1 Rev-RRE binding inhibitors, primary screen, biochemical, FRET, protein-RNA interaction. Rev peptide-RRE RNA binding. inhibition, % at 8 µM. 97,000 tested, 0.79% active. AID 704, 2007;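 active = inhibition above the screen-wide mean plus 3 SD, cut at about 35% in these data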
#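 Assay system: Labelled RRE RNA duplex and labelled Rev peptide | Times: 5 min preincubation and 15 min binding, 25 °C | Detection: FRET, ex 480 nm, em 540 and 671 nm | Evaluation: % inhibition of FRET ratio versus controls | Benchmarks: DMSO wells as 0% and neomycin B wells as 100% inhibition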
# CYP2C9 act = human CYP2C9 activators, primary screen, biochemical, luminescence | recombinant CYP2C9, luciferin-H conversion; active compounds read high; factor 1 = untreated enzyme, 0 = blocked | 96,000 tested, 1.4% active | Cytochrome P450 2C9 (Homo sapiens), P11712 | AID 1024, 2008 | activation factor at 5 µM;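 active = activation factor of 2 or more for CYP2C9 at a 5 µM dose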
# CYP2C9 inhib = blockers of cytochrome P450 2C9 activity – biochemical, luminescence, ADME assay, primary screen; CYP2C9 Supersomes, luciferin-H conversion; inhibition, % at 5 µM; 96,000 tested, 20% active; AID 777, 2007;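 active = blocking of liver enzyme CYP2C9 beyond about 50% at 5 µM, limit read from the data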
# Cav32 inh = Cav3.2 calcium influx blockers – cell-based, Fluo-4 calcium fluorescence, FDSS, MLSMR library, primary screen | Cav3.2-expressing cells; active compounds read low | B-score at 10 µM | 100,000 tested, 4% active | AID 449739, 2010;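 active = single-dose well whose peak fluorescence ratio is a statistical outlier from its plate by either plate-standardised score or position-corrected B-score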
# CYP2C19 activ = human CYP2C19 activators, primary screen, biochemical, luminescence; activation factor at 5 µM; Cytochrome P450 2C19 (Homo sapiens), P33261; 96,000 tested, under 10 active; recombinant CYP2C19, luciferin-H EGE luminescence; active compounds read high; 0 = fully inhibited enzyme, 1 = untreated enzyme; AID 1025, 2008;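 active = activation factor of at least 2 at 5 µM in the primary screen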
# CYP2C19 inhib = blockers of cytochrome P450 2C19 activity – biochemical, luminescence, ADME assay, primary screen | CYP2C19 Supersomes, luciferin-H EGE luminescence, 30 min | AID 778, 2007 | inhibition, % at 5 µM | P33261 | 96,000 tested, 21% active;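 active = CYP2C19 inhibition above a set limit at 5 µM in the primary screen, cut at about 50% in these data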
# A number is an active result; – = inactive; · = no result shown. Only some compounds are listed: those with a hit (about 27% of all), similar ones and a draw of the others.
SMILES,Rev-RRE block,CYP2C9 act,CYP2C9 inhib,Cav32 inh,CYP2C19 activ,CYP2C19 inhib
Cc1ccc(NC(=O)CSc2nc3ccccc3c(=O)n2CCCN2CCCCC2)cc1C,–,–,63.1,–,–,–
COc1ccnc(CS(=O)c2nc3cc(OC(F)F)ccc3[nH]2)c1OC (stereo unspecified),·,·,·,–,·,·
COC(=O)c1nn(-c2c(C)n(C)n(-c3ccccc3)c2=O)cc1O,–,–,–,–,–,–
COc1ccc(S(=O)(=O)N2CCCN(CC(=O)Nc3cc(NC(C)=O)ccc3OC)CC2)cc1,–,–,–,–,–,–
O=C(NCc1ccccn1)c1cc(-n2cnnc2)ccc1Cl,–,–,–,–,–,–
O=C(CNCc1ccco1)Nc1ccccc1-n1cccc1,–,·,·,–,·,·
Cc1nc(Nc2nc(=O)c3ccccc3n2C)nc2c(C)cccc12,–,·,·,·,·,·
COc1ccc(C(=O)n2nc(-c3ccccc3)nc2N)cc1OC,–,–,–,–,–,–
COC(=O)c1c(C(=O)OC)c2ccncn2c1Cl,–,–,80,–,–,81
CNC(=S)N1N=C(c2ccc(C)cc2)CC1c1ccc(Br)cc1 (stereo unspecified),–,–,92,-6.3,–,55
Cn1c(CCNC(=O)c2ccco2)nc2cc(NS(=O)(=O)c3ccccc3)ccc21,–,–,56,–,–,–
CCOC(=O)c1c(C)n(C)c2ccc(OCC(O)CN3C(=O)c4ccccc4S3(=O)=O)cc12 (stereo unspecified),–,–,73,–,–,–
Cc1ccc(Nc2[nH]c(=O)c3ccccc3c2C(=O)c2ccccc2)cc1,·,·,·,–,·,·
Cc1c(NS(=O)(=O)c2cccs2)c(=O)n(-c2ccccc2)n1C,–,–,–,–,–,55.1
O=S(=O)(c1cccc(Cl)c1Cl)N1CCCCC1,–,2.7,–,–,–,83
CCOc1cc(NC(=O)c2ccccc2[N+](=O)[O-])c(OCC)cc1NC(=O)CC(C)C,–,–,–,–,–,–
O=C(CCCn1c(SCC(=O)NCC2CCCO2)nc2ccccc2c1=O)NCc1ccccc1 (stereo unspecified),–,–,56,–,–,–
CCCN(C(=S)Nc1ccccc1)C1CCS(=O)(=O)C1 (stereo unspecified),–,–,–,–,–,–
COc1ccc(S(=O)(=O)NCCSc2ccc(Cl)cc2)cc1OC,–,·,·,–,·,·
NC(=O)CC(NC(=O)c1ccccc1)c1ccc(NCCc2ccc(Cl)cc2)c([N+](=O)[O-])c1 (stereo unspecified),·,·,·,–,·,·
O=[N+]([O-])c1ccc(Oc2cccc(F)c2)c2ccncc12,–,–,83,–,–,85
COc1ccc(C)cc1NC(=O)CN1CCN(S(=O)(=O)c2ccc(Br)cc2)CC1,–,–,–,–,–,–
CC(C)(C)N1CC(c2nc3ccccc3n2Cc2ccc(Cl)cc2)CC1=O (stereo unspecified),–,–,93,–,–,72
COc1ccc2cc(C(=O)N3CCCCCC3)sc(=O)c2c1OC,–,–,–,·,–,–
COC(=O)c1ccc(NC(=O)CSc2nncn2C)cc1,–,–,–,–,–,–
SMILES,Rev-RRE block,CYP2C9 act,CYP2C9 inhib,Cav32 inh,CYP2C19 activ,CYP2C19 inhib
CCc1ccc(NC(=O)CCn2c(=O)oc3ccccc32)cc1,–,–,58,–,–,–
COc1cccc(/C=N/NC(=O)CCc2c(C)n[nH]c2C)c1,–,–,–,–,–,–
CCOc1cc(S(=O)(=O)N2CC=C(c3ccc(F)cc3)CC2)c(OCC)cc1-n1cnnn1,–,–,93,–,–,–
COc1ccc2nc(SCC(=O)Nc3ccccc3C)[nH]c2c1,–,–,88,–,–,68
O=C(c1ccc(-n2cccc2)cc1)N1CCN(Cc2ccccc2)CC1,–,–,–,–,–,–
N#Cc1ccc(CN2CCN(C(=O)c3ccccc3)CC2)c(Cl)c1,·,–,–,–,–,74.2
O=C(NCc1ccccc1)C(c1ccco1)N(C(=O)c1cnccn1)c1ccc(F)cc1 (stereo unspecified),–,–,–,·,–,–
O=C1O[C@@H]([C@H](O)CO)C(O)=C1O,·,·,·,–,·,·
